Screens as filed in PubChem.
This is a sample that favours compounds with a hit; in the whole collection about 4.6% have one here.
TAAR1 antag = human TAAR1 antagonism; 360,000 compounds, 1.5% hits; AID 624466; CHO RD-HGA16 TAAR1, Fluo-8 calcium fluorescence, antagonist; inhibition, % at 3 µM; Q96RJ0;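 active = inhibition above a per-plate cutoff, the mean inhibition of test compounds on that plate plus 3 SD, cut at about 49% in these data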;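 also: 0% = DMSO plus EC80 beta-PEA response and 100% = DMSO alone without agonist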
Target sequence (Q96RJ0 whole entry, looked up): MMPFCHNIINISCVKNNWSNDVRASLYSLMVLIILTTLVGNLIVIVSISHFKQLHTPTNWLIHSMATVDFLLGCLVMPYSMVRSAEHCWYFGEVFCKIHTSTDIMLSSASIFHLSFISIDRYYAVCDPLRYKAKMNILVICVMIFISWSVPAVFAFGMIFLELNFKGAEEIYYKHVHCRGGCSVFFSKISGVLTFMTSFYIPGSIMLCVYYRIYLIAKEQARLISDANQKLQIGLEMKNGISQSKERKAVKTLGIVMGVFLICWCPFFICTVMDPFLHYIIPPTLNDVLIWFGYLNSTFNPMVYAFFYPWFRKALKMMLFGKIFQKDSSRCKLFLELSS
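Test system – hTAAR1-expressing CHO RD-HGA16 cells, Gα16-coupled · Reagent – β-PEA at EC80 concentration, post-compound challenge · Compound dosing – 3 µM, single point · Timing – 140 s kinetic read after compound, 140 s after agonist · Detection – Fluo-8 intracellular calcium dye fluorescence, real-time kinetic reads · Control set – DMSO and EC80 PEA controls · Repeats – n of 1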
TAAR1 ag = agonists of human TAAR1; Q96RJ0; CHO RD-HGA16 TAAR1, Fluo-8 calcium fluorescence; vehicle wells 0%, saturating PEA agonist 100%; activation, % at 3 µM; 360,000 compounds, 0.99% hits; AID 624467;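 active = activation above the mean activation of all test compounds in the run plus 3 SD, cut at about 38% in these data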
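Test system: RD-HGA16 (CHO) cells co-expressing Gα16 and hTAAR1 / Benchmarks: DMSO vehicle as 0%, PEA at EC100 as 100% / Repeats: no replicates (n 1) / Measure: % activation from peak over basal fluorescence ratio, DMSO-to-PEA scaled / Timing: 17-24 h plating, Fluo-8 75 min 37 °C, 30 min RT / Technique: kinetic Fluo-8 calcium fluorescence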
OX1R antag-1 = antagonists of human orexin 1 receptor (OX1R); O43613; OX1R-expressing cells, FRET antagonist read-out; inhibition, % at 6.6 µM; 330,000 compounds, 1.8% hits; AID 485270; in the data active = inhibition mostly above about 38%, no sharp cut-off; inactive = mostly below about 40%;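 also: 0% = agonist challenge alone and 100% = reference antagonist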
GPR7 antagonist = blocks human GPR7 receptor signaling | P48145 | GPR7-expressing cells, fluorescence antagonist assay | inhibition, % at 4.4 µM | 290,000 compounds, 1.1% hits | AID 1861; in the data active = inhibition above about 16%, passing the limit was not always enough;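 also: cells stimulated with the agonist NPW; 0% = agonist with vehicle and 100% = vehicle without agonist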
Target sequence (P48145 whole entry, looked up): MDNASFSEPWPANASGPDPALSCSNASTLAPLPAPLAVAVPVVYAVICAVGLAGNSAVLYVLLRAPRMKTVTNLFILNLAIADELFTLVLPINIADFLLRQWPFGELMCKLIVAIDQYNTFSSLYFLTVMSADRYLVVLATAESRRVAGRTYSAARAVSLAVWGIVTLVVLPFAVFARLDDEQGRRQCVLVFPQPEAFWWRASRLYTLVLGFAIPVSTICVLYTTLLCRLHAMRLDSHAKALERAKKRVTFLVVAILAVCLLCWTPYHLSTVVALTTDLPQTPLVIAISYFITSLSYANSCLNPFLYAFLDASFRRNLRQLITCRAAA
OX1R antag-2 = blocks the human orexin 1 receptor | CHO/OX1R cells, Fluo-8 calcium fluorescence, orexin A | inhibition, % at 5 µM | 330,000 compounds, 0.43% hits | AID 434989;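 active = inhibition above its plate's threshold, mean inhibition of all tested compounds on the plate plus 3 SD, cut at about 37% in these data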;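 also: 0% = orexin A challenge wells and 100% = SB-334867-A antagonist wells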
CHO parental Ca = counter-screen for OX1R antagonists: effect in parental CHO cells. parental CHO-K1, ATP-induced calcium, Fluo-8 fluorescence. inhibition, % at 5.6 µM. 330,000 compounds, 0.63% hits;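 active = inhibition above that plate's mean sample inhibition plus 3 SD, cut at about 26% in these data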;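 also: 0% = ATP-challenged DMSO wells and 100% = DMSO wells without ATP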
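Material: Parental CHO cells | Reagent: ATP | Compound dosing: Single nominal dose of 5.6 µM per compound | Detection: Intracellular calcium via Fluo-8 no-wash fluorescent dye | Read-out: % inhibition of ATP-induced calcium mobilization | Benchmarks: Low control ATP plus DMSO, high control DMSO only | Replicates: Singlicate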
GPR7 antag conf = confirmation of human GPR7 antagonists | shares compounds with GPR7 antagonist | 2,400 compounds, 52% hits | GPR7-expressing cells, calcium fluorescence antagonist mode | inhibition, % at 4.4 µM; in the data active = inhibition above about 24%;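 also: stimulated with the GPR7 agonist NPW; 0% = agonist plus vehicle and 100% = vehicle alone without agonist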
MCHR1 antag = counter-screen for GPR7 antagonists: antagonists of human MCHR1 | MCHR1-expressing cells, fluorescence antagonist assay | shares compounds with GPR7 antagonist | inhibition, % at 4.4 µM | 2,400 compounds, 62% hits | AID 2148; in the data active = inhibition above about 22%;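 also: 0% = vehicle with agonist and 100% = vehicle without agonist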
* marks the source's active call; other numbers are inactive results; x = no result given; ! = not confirmed by another sample.

SMILES	TAAR1 antag	TAAR1 ag	OX1R antag-1	GPR7 antagonist	OX1R antag-2	CHO parental Ca	GPR7 antag conf	MCHR1 antag
CCOC(Cn1ccc(=O)[nH]c1=O)OCC	-10	2	5	27*	-6	1	0	14
c1ccc(C[C@H]2CN=C(Nc3ccccc3)N2CCCC2CCCC2)cc1	x	x	8	46*	-25	-13	51*	34*
CCN(CC)CCSc1nc2ccccc2c(=S)n1-c1ccccc1	-10	19	8	40*	-15	-18	40*	39*
N#CCCn1cc(C=C(C#N)C#N)c(-c2ccc(Cl)cc2)n1	-13	0	30	32*	-8	-3	12	2
CC(=O)Nc1cccc(-c2cc(NC=O)c3ncc(-c4cccc(C(C)=O)c4)n3c2)c1	26	7	x	x	x	x	x	x
CN[C@H]1CC[C@@H](c2ccc(Cl)c(Cl)c2)c2ccccc21	51*!	52*	15	35*!	-4	0	51*	49*
CCn1nc(C(C)C)cc1C(=O)N1CCCC(CO)(Cc2ccc(F)cc2F)C1 (stereo not drawn)	-8	5	44*	28*	3	-21	10	27*
COc1ccc(CN2C(=O)CCC2(C)c2nnnn2-c2ccc3c(c2)OCCO3)cc1 (stereo not drawn)	-18	0	x	x	x	x	x	x
COc1ccccc1CC(=O)N1CCN(c2ccc([N+](=O)[O-])cc2)CC1	23	4	12	25*	-6	0	7	36*
CCC(C)[C@H](NC(=O)C1(c2ccccc2)CCN(C(=O)OC(C)(C)C)CC1)C(=O)N[C@@H](C(=O)O)c1ccccc1 (stereo partly drawn)	11	0	16	27*	9	2	1	2
Clc1ccccc1/C=C/c1ccnc2ccccc12	7	15	20	7	-32	-39	-6	13
CCOC(=O)c1cn[nH]c1NC(=S)Nc1ccc(OC)cc1	-22	0	12	30*	-17	-9	26*	21
CN(C)Cc1c(C(=O)N/N=C/c2ccccc2OCc2c(F)cccc2Cl)nnn1-c1nonc1N	46	4	14	35*	-14	-40	34*	66*
CCC(C)CCN1C(Nc2ccccc2)=NC[C@@H]1Cc1ccccc1 (stereo partly drawn)	-9	21	14	x	-36	-25	x	19
Cc1nc([N+](=O)[O-])cn1CC(=O)c1ccccc1	-13	1	21	-19	-6	2	x	x
Cc1cc(SCC(N)=O)nc(SCC(=O)c2ccccc2)n1	4	1	28	9	-16	-7	x	x
Cc1cc(C[n+]2cc(Cl)ccc2N)c2ncccc2c1	-7	0	11	23*	-5	-17	29*	24*
Cc1occc1C(=O)Nc1cccc(C(=O)O)c1	16	17	16	26*	-10	-3	-17	20
COCCn1c(SCC(=O)N2CCCCC2)nc2c(c1=O)SCC2	-12	-1	9	-12	-19	-10	x	x
COc1ccc(NC(=O)c2cccc3cccnc23)cc1S(N)(=O)=O	11	0	15	-11	-11	-5	x	x
CCOc1ccc(N(C)S(=O)(=O)c2cc(-c3cc(C)no3)ccc2C)cc1	65*	2	20	32*	12	10	17	74*
CN(C)CCCN(C(=O)COc1ccccc1)c1nc2ccc(F)cc2s1	0	11	8	-12	-30	-13	x	x
CCC1CCCCN1S(=O)(=O)c1ccc(NC(=O)c2nc(S(C)(=O)=O)ncc2Cl)cc1 (stereo not drawn)	56*	6	53*	74*	53*	55*	90*	101*
O=C(Nc1nc(-c2cccs2)cs1)c1ccc(Cl)cc1	-28	4	50	-12	-20	-31	x	x
O=C(NS(=O)(=O)Oc1cccc(F)c1)OC[C@@H]1CCCN2CCCCC12 (stereo partly drawn)	-2	-2	10	23*	-5	2	-11	10
SMILES	TAAR1 antag	TAAR1 ag	OX1R antag-1	GPR7 antagonist	OX1R antag-2	CHO parental Ca	GPR7 antag conf	MCHR1 antag
COc1cc(NC(=O)COc2cc(O)c3c(c2)OC(C)(C)CC3=O)cc(OC)c1OC	70*	11	71*	34*	30	82*	51*	79*
CCOC(=O)/C(C#N)=C\c1ccc(OC)c(OC)c1	19	-1	38	-5	-17	0	x	x
Cc1cc(C(F)F)n2nc(C(=O)Nc3sc4c(c3C#N)CCC4)nc2n1	2	-1	24	-6	4	-6	x	x
Cc1ccc(Sc2ccc([N+](=O)[O-])cc2[N+](=O)[O-])nc1	-6	1	47	-9	-34	-19	x	x
COc1ccc(NC(=S)N(Cc2ccc(C)cc2)Cc2ccccn2)cc1	-30	-1	28	25*	-12	0	-8	18
O=C(O)CC1(CC(=O)Nc2cc3ccccc3cn2)CCCCC1	-26	0	9	-9	3	-12	x	x
COc1ccc(-n2c(-c3ccc(Cl)cc3)c[n+]3c2CCc2ccccc2-3)cc1	5	10	6	31*	-21	-3	33*	35*
OC1(c2ccccc2)CCN(Cc2ccccc2)C2CCCCC21 (stereo not drawn)	-13	9	12	34*	-31	-20	23	21
COc1ccccc1-c1oc2ccccc2c1C#CC1(O)CCCCC1	13	8	7	x	-10	-34	x	x
CC1CCN(c2ccc3nnc(CCC(=O)Nc4ccc(F)c(F)c4)n3n2)CC1	-26	-2	15	28*	-28	-19	37*	40*
CCOC(=O)Cn1c(=NC(=O)c2cc(-c3cccs3)nc3ccccc23)sc2cc(S(N)(=O)=O)ccc21	24	11	26	3	14	-5	x	x
CC(C)CCn1c(Sc2nc3ccccc3o2)nc2c1c(=O)[nH]c(=O)n2C	-3	0	28	-7	-15	-17	x	x
CCCC(=O)N(CCN(Cc1ccccc1)C(=O)CCC)Cc1ccccc1	12	5	36	31*	-19	-20	43*	31*
CCOc1ccc(NC(=O)CN2C(=O)S/C(=C/c3cccn3C)C2=O)cc1	16	3	44	0	-1	-11	x	x
COc1ccc(C2(C)NC(=O)NC2=O)cc1OC (stereo not drawn)	0	-2	13	-10	-9	-2	x	x
c1cncc(-c2nc(NCc3ccc4c(c3)OCO4)c3ccccc3n2)c1	29	2	33	-10	0	-10	x	x
